Reference: ChEMBL document CHEMBL4354843, “Structure-Based Design of a Potent and Selective Covalent Inhibitor for SRC Kinase That Targets a P-Loop Cysteine” (J Med Chem, 2020)

Columns and labels:
[1] = target: Death-associated protein kinase 3 (Homo sapiens) (UniProt O43293); assay: Binding affinity to wild-type human partial length DAPK3 (M1 to A277 residues) expressed in bacterial expression system assessed as residual binding level at 1 uM by Kinomescan method relative to control
[2] = target: Misshapen-like kinase 1 (Homo sapiens) (UniProt Q8N4C8); assay: Binding affinity to wild-type human partial length MINK (M1 to K312 residues) expressed in mammalian expression system assessed as residual binding level at 1 uM by Kinomescan method relative to control
Sequence of Misshapen-like kinase 1 (Homo sapiens) (Q8N4C8 whole entry, looked up, the tested form may be a part): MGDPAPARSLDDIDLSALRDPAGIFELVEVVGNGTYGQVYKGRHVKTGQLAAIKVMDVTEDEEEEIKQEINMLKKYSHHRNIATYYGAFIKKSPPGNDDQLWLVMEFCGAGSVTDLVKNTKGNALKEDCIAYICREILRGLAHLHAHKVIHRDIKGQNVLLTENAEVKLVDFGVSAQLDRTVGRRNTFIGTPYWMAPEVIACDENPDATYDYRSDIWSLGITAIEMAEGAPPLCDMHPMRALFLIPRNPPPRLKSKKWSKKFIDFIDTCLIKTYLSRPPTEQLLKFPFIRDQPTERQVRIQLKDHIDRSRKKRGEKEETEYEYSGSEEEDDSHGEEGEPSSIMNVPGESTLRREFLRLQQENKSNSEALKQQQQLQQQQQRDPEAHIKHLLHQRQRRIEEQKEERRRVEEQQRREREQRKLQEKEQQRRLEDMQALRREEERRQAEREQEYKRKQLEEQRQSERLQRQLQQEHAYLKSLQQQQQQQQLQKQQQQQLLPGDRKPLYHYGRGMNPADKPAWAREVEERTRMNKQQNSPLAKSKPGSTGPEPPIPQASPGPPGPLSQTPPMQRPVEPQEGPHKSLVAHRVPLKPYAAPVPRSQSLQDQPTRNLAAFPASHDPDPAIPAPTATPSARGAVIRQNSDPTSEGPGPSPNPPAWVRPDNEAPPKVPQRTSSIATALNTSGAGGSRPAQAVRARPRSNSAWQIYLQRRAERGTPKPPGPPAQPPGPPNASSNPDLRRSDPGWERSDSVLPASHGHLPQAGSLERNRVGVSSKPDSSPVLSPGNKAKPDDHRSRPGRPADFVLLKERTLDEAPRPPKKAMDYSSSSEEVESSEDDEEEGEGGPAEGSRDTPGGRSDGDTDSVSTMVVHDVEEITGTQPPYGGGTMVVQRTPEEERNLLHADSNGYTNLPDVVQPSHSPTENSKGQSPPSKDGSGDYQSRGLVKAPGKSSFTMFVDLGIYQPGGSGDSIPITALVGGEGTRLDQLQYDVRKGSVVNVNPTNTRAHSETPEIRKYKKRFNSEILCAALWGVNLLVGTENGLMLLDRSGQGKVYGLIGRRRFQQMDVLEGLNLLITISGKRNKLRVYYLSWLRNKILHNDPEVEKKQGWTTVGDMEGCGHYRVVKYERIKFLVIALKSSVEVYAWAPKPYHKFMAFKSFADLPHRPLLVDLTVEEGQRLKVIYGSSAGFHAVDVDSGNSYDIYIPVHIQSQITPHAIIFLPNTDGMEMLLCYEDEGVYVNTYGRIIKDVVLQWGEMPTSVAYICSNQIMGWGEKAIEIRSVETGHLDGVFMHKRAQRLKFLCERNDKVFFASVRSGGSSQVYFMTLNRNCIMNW
Outline: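 Active-site-directed competition binding panel of 468 kinases (KinomeScan), compound at 1 μM. The read-out is kinase remaining bound, given as a percentage of the DMSO control. […]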

[3] = target: Dual serine/threonine and tyrosine protein kinase (Homo sapiens) (UniProt Q6XUX3); assay: Binding affinity to wild-type human full length RIPK5 (M1 to T929 residues) expressed in mammalian expression system assessed as residual binding level at 1 uM by Kinomescan method relative to control
Outline: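 Active-site-directed competition binding screen across a 468-kinase panel, run with the test compound at 1 μM. The read-out is the kinase signal remaining relative to a DMSO control, reported as a percentage. […]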

[4] = AUC in B6 mouse at 5 mg/kg, ip; format: ADME, organism-based; conditions: in vivo
[5] = target: Mast/stem cell growth factor receptor Kit (Homo sapiens) (UniProt P10721); assay: Binding affinity to wild-type human partial length autoinhibited KIT (Y545 to D952 residues) expressed in mammalian expression system assessed as residual binding level at 1 uM by Kinomescan method relative to control
[6] = target: Mitogen-activated protein kinase kinase kinase 13 (Homo sapiens) (UniProt O43283); assay: Binding affinity to wild-type human full length LZK (M1 to W966 residues) expressed in mammalian expression system assessed as residual binding level at 1 uM by Kinomescan method relative to control
Outline: (§1)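 Active-site-directed competition binding panel (KinomeScan) covering 468 kinases. Test agent was screened at 1 μM. The read-out is the remaining kinase signal expressed relative to a DMSO control. Scores above 35%, taken as weak binding, were not reported.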

[7] = target: Serine/threonine-protein kinase SIK2 (Homo sapiens) (UniProt Q9H0K1); assay: Binding affinity to wild-type human full length SIK2 (M1 to N926 residues) expressed in bacterial expression system assessed as residual binding level at 1 uM by Kinomescan method relative to control
Outline: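 Active site-directed binding assay (KinomeScan) run across a 468-kinase panel, with the test compound at 1 μM. The read-out is the remaining kinase signal in the presence of compound, expressed as a percentage of the DMSO control. Scores above 35% were taken as weak binding and were not reported.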

[8] = target: Mitogen-activated protein kinase kinase kinase 14 (Homo sapiens) (UniProt Q99558); assay: Binding affinity to wild-type human partial length NIK (L318 to P947 residues) expressed in mammalian expression system assessed as residual binding level at 1 uM by Kinomescan method relative to control
[9] = target: Dual specificity mitogen-activated protein kinase kinase 4 (Homo sapiens) (UniProt P45985); assay: Binding affinity to wild-type human partial length MEK4 (S84 to D399 residues) expressed in mammalian expression system assessed as residual binding level at 1 uM by Kinomescan method relative to control
Sequence of Dual specificity mitogen-activated protein kinase kinase 4 (Homo sapiens) (P45985 whole entry, the tested form may be a part): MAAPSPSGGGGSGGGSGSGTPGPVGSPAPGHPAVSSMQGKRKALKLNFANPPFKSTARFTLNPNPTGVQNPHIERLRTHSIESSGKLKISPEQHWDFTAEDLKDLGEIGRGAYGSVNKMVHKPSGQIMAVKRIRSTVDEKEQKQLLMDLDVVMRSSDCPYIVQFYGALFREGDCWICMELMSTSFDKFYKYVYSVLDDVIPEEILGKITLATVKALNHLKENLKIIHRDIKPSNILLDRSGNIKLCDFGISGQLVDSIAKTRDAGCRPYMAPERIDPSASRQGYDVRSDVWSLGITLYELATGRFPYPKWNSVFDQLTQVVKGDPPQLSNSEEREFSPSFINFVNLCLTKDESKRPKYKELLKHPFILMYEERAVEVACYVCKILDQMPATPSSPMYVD

[10] = target: Serine/threonine-protein kinase PLK2 (Homo sapiens) (UniProt Q9NYY3); assay: Binding affinity to wild-type human partial length PLK2 (H58 to F354 residues) expressed in mammalian expression system assessed as residual binding level at 1 uM by Kinomescan method relative to control
[11] = target: cGMP-dependent protein kinase 1 (Homo sapiens) (UniProt Q13976); assay: Binding affinity to wild-type human partial length PRKG1 (L339 to F686 residues) expressed in bacterial expression system assessed as residual binding level at 1 uM by Kinomescan method relative to control
[12] = target: Mitogen-activated protein kinase 15 (Homo sapiens) (UniProt Q8TD08); assay: Binding affinity to wild-type human partial length ERK8 (M1 to P437 residues) expressed in bacterial expression system assessed as residual binding level at 1 uM by Kinomescan method relative to control
[13] = target: Maternal embryonic leucine zipper kinase (Homo sapiens) (UniProt Q14680); assay: Binding affinity to wild-type human full length MELK (M1 to V651 residues) expressed in bacterial expression system assessed as residual binding level at 1 uM by Kinomescan method relative to control; outline: as §1
Sequence of Maternal embryonic leucine zipper kinase (Homo sapiens) (Q14680 whole entry, looked up, the tested form may be a part): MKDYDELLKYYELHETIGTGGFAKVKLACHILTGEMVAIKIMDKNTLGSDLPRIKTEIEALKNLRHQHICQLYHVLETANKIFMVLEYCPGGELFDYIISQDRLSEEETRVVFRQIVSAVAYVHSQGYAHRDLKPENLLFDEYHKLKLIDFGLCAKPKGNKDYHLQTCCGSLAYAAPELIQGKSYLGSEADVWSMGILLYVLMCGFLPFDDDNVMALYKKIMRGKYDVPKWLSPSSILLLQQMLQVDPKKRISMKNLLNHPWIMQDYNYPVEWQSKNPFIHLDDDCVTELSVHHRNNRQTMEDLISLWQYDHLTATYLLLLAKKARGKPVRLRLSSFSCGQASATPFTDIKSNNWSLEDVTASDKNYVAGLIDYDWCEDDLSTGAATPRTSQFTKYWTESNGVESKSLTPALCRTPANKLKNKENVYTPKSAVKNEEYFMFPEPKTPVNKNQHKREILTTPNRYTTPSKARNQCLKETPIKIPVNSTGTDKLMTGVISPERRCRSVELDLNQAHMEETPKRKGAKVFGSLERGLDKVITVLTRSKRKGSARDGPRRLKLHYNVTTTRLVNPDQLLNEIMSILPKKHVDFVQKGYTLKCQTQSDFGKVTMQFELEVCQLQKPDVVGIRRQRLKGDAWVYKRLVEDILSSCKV

[14] = target: Mitogen-activated protein kinase kinase kinase 19 (Homo sapiens) (UniProt Q56UN5); assay: Binding affinity to wild-type human partial length YSK4 (T1019 to H1328 residues) expressed in mammalian expression system assessed as residual binding level at 1 uM by Kinomescan method relative to control
Outline: (§2)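 Active site-directed competition binding panel (KinomeScan, 468 kinases). Test compound at 1 μM. Read-out is kinase binding remaining versus DMSO control, expressed as percent of control. Scores above 35% are treated as weak binding.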

[15] = target: Mitogen-activated protein kinase 11 (Homo sapiens) (UniProt Q15759); assay: Binding affinity to wild-type human full length p38-beta (M1 to Q364 residues) expressed in bacterial expression system assessed as residual binding level at 1 uM by Kinomescan method relative to control
Outline: (§3)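 KinomeScan, an active site-directed competition binding panel of 468 kinases. The test compound was at 1 μM. The readout is remaining kinase binding as a percentage of the DMSO control. Scores above 35% were treated as weak binding and not listed.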

[16] = target: Calcium/calmodulin-dependent protein kinase type 1 (Homo sapiens) (UniProt Q14012); assay: Binding affinity to wild-type human full length CAMK1 (M1 to L370 residues) expressed in bacterial expression system assessed as residual binding level at 1 uM by Kinomescan method relative to control
Sequence of Calcium/calmodulin-dependent protein kinase type 1 (Homo sapiens) (Q14012 whole entry, looked up, the tested form may be a part): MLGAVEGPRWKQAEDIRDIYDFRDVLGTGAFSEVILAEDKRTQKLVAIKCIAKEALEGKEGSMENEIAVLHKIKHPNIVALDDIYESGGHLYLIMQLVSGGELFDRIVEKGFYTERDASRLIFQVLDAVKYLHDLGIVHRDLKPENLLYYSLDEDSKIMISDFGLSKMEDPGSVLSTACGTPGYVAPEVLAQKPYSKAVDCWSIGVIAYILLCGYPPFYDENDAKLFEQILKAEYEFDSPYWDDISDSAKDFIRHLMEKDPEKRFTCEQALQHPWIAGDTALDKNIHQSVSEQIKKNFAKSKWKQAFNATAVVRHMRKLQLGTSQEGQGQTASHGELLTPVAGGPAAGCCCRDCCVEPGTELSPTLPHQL
Outline: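 Active-site-directed KinomeScan competition binding panel covering 468 kinases, compound tested at 1 μM. Each readout is the kinase signal remaining with compound, expressed as a percentage of the DMSO control. […]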

[17] = target: Cyclin-dependent kinase 19 (Homo sapiens) (UniProt Q9BWU1); assay: Binding affinity to wild-type human partial length CDK11 (M1 to N360 residues) expressed in bacterial expression system assessed as residual binding level at 1 uM by Kinomescan method relative to control; outline: as §3
[18] = target: Non-receptor tyrosine-protein kinase TYK2 (Homo sapiens) (UniProt P29597); assay: Binding affinity to wild-type human partial length TYK2 JH1 catalytic domain (V877 to C1187 residues) expressed in mammalian expression system assessed as residual binding level at 1 uM by Kinomescan method relative to control
Sequence of Non-receptor tyrosine-protein kinase TYK2 (Homo sapiens) (P29597 whole entry, the tested form may be a part): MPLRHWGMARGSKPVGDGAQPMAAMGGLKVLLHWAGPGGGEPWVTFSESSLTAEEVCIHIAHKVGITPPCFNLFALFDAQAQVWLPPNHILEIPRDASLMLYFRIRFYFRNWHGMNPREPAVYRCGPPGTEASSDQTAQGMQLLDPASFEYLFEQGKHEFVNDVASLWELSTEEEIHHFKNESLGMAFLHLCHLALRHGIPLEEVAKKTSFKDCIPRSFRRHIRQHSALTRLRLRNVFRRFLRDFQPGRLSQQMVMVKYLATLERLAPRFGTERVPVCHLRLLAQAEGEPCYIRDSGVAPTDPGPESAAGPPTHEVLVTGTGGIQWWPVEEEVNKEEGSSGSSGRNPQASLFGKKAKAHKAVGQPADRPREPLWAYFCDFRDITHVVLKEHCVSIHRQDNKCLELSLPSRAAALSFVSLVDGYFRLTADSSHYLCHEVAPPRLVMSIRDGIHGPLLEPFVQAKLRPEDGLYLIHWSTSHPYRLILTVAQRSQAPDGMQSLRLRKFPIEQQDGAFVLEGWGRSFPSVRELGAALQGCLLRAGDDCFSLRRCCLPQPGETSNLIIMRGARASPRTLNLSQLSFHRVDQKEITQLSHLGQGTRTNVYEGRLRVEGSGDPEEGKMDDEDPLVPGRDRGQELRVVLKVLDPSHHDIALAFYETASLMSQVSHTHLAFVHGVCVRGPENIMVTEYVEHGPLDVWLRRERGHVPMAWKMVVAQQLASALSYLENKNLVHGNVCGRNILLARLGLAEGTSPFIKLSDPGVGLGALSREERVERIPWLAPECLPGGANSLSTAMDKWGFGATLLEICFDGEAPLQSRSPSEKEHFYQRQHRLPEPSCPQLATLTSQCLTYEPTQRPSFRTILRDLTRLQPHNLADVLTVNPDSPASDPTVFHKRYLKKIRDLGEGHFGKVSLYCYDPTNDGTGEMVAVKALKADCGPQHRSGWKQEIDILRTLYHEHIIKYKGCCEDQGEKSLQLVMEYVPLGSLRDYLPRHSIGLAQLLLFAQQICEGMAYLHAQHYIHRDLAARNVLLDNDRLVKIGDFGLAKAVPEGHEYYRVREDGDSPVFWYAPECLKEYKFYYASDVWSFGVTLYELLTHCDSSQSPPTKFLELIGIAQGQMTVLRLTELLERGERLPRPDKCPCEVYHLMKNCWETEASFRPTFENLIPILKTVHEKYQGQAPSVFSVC

[19] = target: Serine/threonine-protein kinase WNK2 (Homo sapiens) (UniProt Q9Y3S1); assay: Binding affinity to wild-type human partial length WNK2 (V47 to D482 residues) expressed in mammalian expression system assessed as residual binding level at 1 uM by Kinomescan method relative to control; outline: as §2
[20] = target: Phosphatidylinositol 4-phosphate 5-kinase type-1 alpha (Homo sapiens) (UniProt Q99755); assay: Binding affinity to wild-type human full length PIP5K1A (M1 to H562 residues) expressed in bacterial expression system assessed as residual binding level at 1 uM by Kinomescan method relative to control; outline: as §1
Sequence of Phosphatidylinositol 4-phosphate 5-kinase type-1 alpha (Homo sapiens) (Q99755 whole entry, the tested form may be a part): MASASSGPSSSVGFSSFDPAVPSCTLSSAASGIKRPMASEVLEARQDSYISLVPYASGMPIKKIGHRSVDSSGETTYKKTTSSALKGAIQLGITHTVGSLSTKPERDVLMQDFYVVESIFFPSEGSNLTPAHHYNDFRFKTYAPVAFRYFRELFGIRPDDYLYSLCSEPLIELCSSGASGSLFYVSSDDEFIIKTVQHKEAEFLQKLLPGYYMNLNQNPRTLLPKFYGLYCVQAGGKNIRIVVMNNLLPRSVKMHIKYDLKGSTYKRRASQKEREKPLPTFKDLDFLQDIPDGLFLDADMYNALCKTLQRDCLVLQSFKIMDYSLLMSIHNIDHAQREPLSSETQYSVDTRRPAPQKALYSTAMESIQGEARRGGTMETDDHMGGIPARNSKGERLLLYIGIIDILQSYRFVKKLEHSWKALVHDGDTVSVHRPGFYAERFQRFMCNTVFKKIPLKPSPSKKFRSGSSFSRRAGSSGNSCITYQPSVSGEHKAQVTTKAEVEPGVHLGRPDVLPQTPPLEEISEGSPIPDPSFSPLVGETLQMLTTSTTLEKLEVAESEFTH

Sequence of Death-associated protein kinase 3 (Homo sapiens) (O43293 whole entry, looked up, the tested form may be a part): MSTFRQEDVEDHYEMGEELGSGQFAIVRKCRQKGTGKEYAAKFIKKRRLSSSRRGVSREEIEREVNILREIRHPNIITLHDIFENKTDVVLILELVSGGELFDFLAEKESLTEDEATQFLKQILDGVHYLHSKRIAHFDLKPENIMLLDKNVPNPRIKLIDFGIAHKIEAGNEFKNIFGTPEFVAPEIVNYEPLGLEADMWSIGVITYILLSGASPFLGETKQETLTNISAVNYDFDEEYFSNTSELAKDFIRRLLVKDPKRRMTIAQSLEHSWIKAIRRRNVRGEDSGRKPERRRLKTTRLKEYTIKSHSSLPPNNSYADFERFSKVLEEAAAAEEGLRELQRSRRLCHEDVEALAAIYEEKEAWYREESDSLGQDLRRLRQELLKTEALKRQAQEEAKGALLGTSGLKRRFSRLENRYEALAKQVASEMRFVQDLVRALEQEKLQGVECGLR

Question: Which results are given for `C=CC(=O)Nc1ccccc1Nc1nc(Nc2ccc(N3CCN(C)CC3)cc2)ncc1C(=O)Nc1c(C)cccc1Cl`?
Answer: Activity [1]: 100%; Activity [2]: 81%; Activity [3]: 100%; AUC [4]: 212 ng·h/mL; Activity [5]: 92%; Activity [6]: 91%; Activity [7]: 67%; Activity [8]: 100%; Activity [9]: 91%; Activity [10]: 100%; Activity [11]: 100%; Activity [12]: 100%; Activity [13]: 100%; Activity [14]: 83%; Activity [15]: 98%; Activity [16]: 100%; Activity [17]: 96%; Activity [18]: 100%; Activity [19]: 64%; Activity [20]: 100%
